Data taken from PMC2574997 (Journal of medicinal chemistry, 2008).
Where two headings read alike, the source gives them in different places.

Key:
PKCα = PKCα (Mus musculus, UniProt P20444); test: Competition with [3H]PDBU binding to PKCα; conditions: for Ratio Ki crude/Ki pure: relative to unresolved library E/Z mixture
Method in brief: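 Partially purified mouse PKCα; test compound in DMSO competed with [3H]PDBU. Pure compounds ran 6–7 ligand concentrations; ID50 from sigmoidal fit; Ki = ID50/(1+L/Kd). Crude library mixtures (unresolved E/Z) were tested at a single 1 μM, with Ki calculated from that concentration. The ratio compares crude with pure Ki. Triplicates per concentration; ≥3 independent experiments; mean ± SEM.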

α-secretase = test: α-Secretase activation, secreted sAPPα by immunoblot densitometry in W4 cells; type: cell-based, rat; conditions: crude sample or control, 1 μM
JB6 cells = test: Anchorage independent transformation in soft agar; type: cell-based, Balb/C; conditions: DAG-lactone 100 ng/mL, 14 days, normalized to TPA 10 ng/mL; L2-C11: both E- and Z-isomers
Method in brief: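 JB6 cells (10^4) suspended in 0.33% top agar containing DMSO, TPA (10 ng/mL) or test compound (100 ng/mL), layered over 0.5% bottom agar also containing compound. Anchorage-independent colonies counted after 14 days by automated image analysis; colonies >8 cells scored as transformed. Four independent plates seeded. Mean colony number reported relative to TPA as 100%.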

LNCaP cells = test: Apoptosis and radiosensitization in LNCaP cells; type: cell-based, human; conditions: 10 and 20 μM, 16 h pretreatment, 24 h post radiation (20 Gy)
Method in brief: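 LNCaP human prostate cancer cells were grown at 37°C, 5% CO2 in RPMI-1640 with 10% FCS, 2 mM L-glutamine, antibiotics and 10 mM HEPES (pH 7.2). FCS was replaced by 0.2% human albumin 24 h before the experiment. Cells were pretreated 16 h with test compound (10 or 20 μM), then irradiated (20 Gy). They were fixed 24 h later and stained with bis-benzimide. Cells with ≥3 apoptotic bodies were scored apoptotic by fluorescence microscopy. Mean of two experiments ± standard deviation.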

AP-1 = AP-1 luciferase assay; type: cell-based, Balb/C; conditions: pure DAG-lactone 100 ng/mL, 18 h, normalized to TPA 10 ng/mL; L2-C11: both E- and Z-isomers
MCF-10A cells = test: Cellular motility assay; type: cell-based, human; conditions: pure compounds, dose response, total area, 20 h
[1] = test system: GFP-tagged PKCα, β, δ and ε; test: Translocation of GFP-tagged PKC isoforms in CHO cells; type: cell-based, Chinese hamster; conditions: living CHO cells, 300 nM, confocal microscopy
Method in brief: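 PKC isoforms were subcloned into a modified pEGFP-N1 plasmid to give GFP-tagged proteins, which were over-expressed in CHO cells. Localization was followed in real time by confocal microscopy before and after ligand treatment, with membrane translocation from cytosol taken as activation.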

[2] = Library 1, pure sample = Z-isomer
[3] = Library 1, pure sample = E-isomer
[4] = Library 2, pure sample = E-isomer

Row | Compound | Ratio Ki crude/Ki pure (PKCα; [3]) | Ratio Ki crude/Ki pure (PKCα; [4]) | other results
1 | CCCCCC/C=C1/CC(CO)(COC(=O)c2c(C(C)C)cc(C(C)C)cc2C(C)C)OC1=O (centres unmarked) [L1-A12, (Z)-[4-Heptylidene-2-(hydroxymethyl)-5-oxo-2-2,3-dihydrofuryl]methyl 2,4,6-tris(methylethyl)benzoate] |  |  | Ratio Ki crude/Ki pure (PKCα; [2]): 50.4
2 | CCCCC(/C=C1/CC(CO)(COC(=O)c2ccc(N(C)C)cc2)OC1=O)CC (centres unmarked) [L1-B5, (Z)-[4-(2-Ethylhexylidene)-2-(hydroxymethyl)-5-oxo-2-2,3-dihydrofuryl]methyl 4-(dimethylamino)benzoate] |  |  | Ratio Ki crude/Ki pure (PKCα; [2]): 3.4
3 | CCCCC(/C=C1/CC(CO)(COC(=O)c2ccc([N+](=O)[O-])cc2)OC1=O)CC (centres unmarked) [L1-B8, (Z)-[4-(2-Ethylhexylidene)-2-(hydroxymethyl)-5-oxo-2-2,3-dihydrofuryl]methyl 4-nitrobenzoate] |  |  | Ratio Ki crude/Ki pure (PKCα; [2]): 1.4
4 | CCCCC(CC)C(=O)OCC1(CO)C/C(=C\c2ccc(N(C)C)cc2)C(=O)O1 (centres unmarked) [L1-E2, (E)-(4-{[4-(Dimethylamino)phenyl]methylene}-2-(hydroxymethyl)-5-oxo-2-2,3-dihydrofuryl)methyl 2-ethylhexanoate] | 7.4 |  | 
5 | CN(C)c1ccc(/C=C2\CC(CO)(COC(=O)c3ccc(N(C)C)cc3)OC2=O)cc1 (centres unmarked) [L1-E5, (E)-(4-{[4-(Dimethylamino)phenyl]methylene}-2-(hydroxymethyl)-5-oxo-2-2,3-dihydrofuryl)methyl 4-(dimethylamino)benzoate] | 10.6 |  | 
6 | COc1ccc(C(=O)OCC2(CO)C/C(=C\c3ccc(N(C)C)cc3)C(=O)O2)cc1 (centres unmarked) [L1-E6, (E)-(4-{[4-(Dimethylamino)phenyl]methylene}-2-(hydroxymethyl)-5-oxo-2-2,3-dihydrofuryl)methyl 4-methoxybenzoate] | 8.7 |  | α-secretase activity (sAPPα) relative to untreated cells (100%) (α-secretase): 177%
7 | CN(C)c1ccc(/C=C2\CC(CO)(COC(=O)c3ccc([N+](=O)[O-])cc3)OC2=O)cc1 (centres unmarked) [L1-E8, (E)-(4-{[4-(Dimethylamino)phenyl]methylene}-2-(hydroxymethyl)-5-oxo-2-2,3-dihydrofuryl)methyl 4-nitrobenzoate] | 5.8 |  | 
8 | COc1ccc(/C=C2\CC(CO)(COC(=O)c3ccc(N(C)C)cc3)OC2=O)cc1 (centres unmarked) [L1-F5, (E)-{2-(Hydroxymethyl)-4-[(4-methoxyphenyl)methylene]-5-oxo-1-2,3-dihydrofuryl}methyl 4-(dimethylamino)benzoate] | 7.5 |  | 
9 | O=C1OC(CO)(COC(=O)c2ccc([N+](=O)[O-])cc2)C/C1=C\c1ccc([N+](=O)[O-])cc1 (centres unmarked) [L1-H8, (E)-{2-(Hydroxymethyl)-4-[(4-nitrophenyl)methylene]-5-oxo-2-2,3-dihydrofuryl}methyl 4-nitrobenzoate] | 5.2 |  | 
10 | CC(C)C(=O)OCC1(CO)C/C(=C/c2ccccc2C(F)(F)F)C(=O)O1 (centres unmarked) [L2-A1, (Z)-(2-(Hydroxymethyl)-5-oxo-4-{[2-(trifluoromethyl)phenyl]-methylene}-2-2,3-dihydrofuryl)methyl 2-methylpropanoate] |  |  | Ratio Ki crude/Ki pure (PKCα; Library 2, pure sample = Z-isomer): 0.51
11 | CCCC(CCC)C(=O)OCC1(CO)C/C(=C\c2ccc(C(F)(F)F)cc2)C(=O)O1 (centres unmarked) [L2-B4, (E)-(2-(Hydroxymethyl)-5-oxo-4-{[4-(trifluoromethyl)phenyl]methylene}-2-2,3-dihydrofuryl)methyl 2-propylpentanoate] |  | 5.6 | transforming activity (anchorage independent colonies) (JB6 cells): minimal transforming properties; induction of apoptosis (LNCaP cells): induction of apoptosis; AP-1 activation (AP-1 dependent luciferase activity) (AP-1): very strong AP-1 transcription factor activation
12 | (E)-{4-[(3-Chloro-4-fluorophenyl)methylene]-2-(hydroxymethyl)-5-oxo-2-2,3-dihydrofuryl}methyl 2-propylpentanoate [L2-B11] |  | 6.3 | Ki (PKCα; read-out: Pure Sample Ki, Library 2 pure compound, E-isomer): 3.38 ± 0.15 nM

The next lines start with results.

Row | Ratio Ki crude/Ki pure (PKCα; [3]) | Ratio Ki crude/Ki pure (PKCα; [4]) | Compound | other results
13 | 2.6 |  | COc1ccc(/C=C2\CC(CO)(COC(=O)c3ccc(OC)cc3)OC2=O)cc1 (centres unmarked) [L1-F6, (E)-{2-(Hydroxymethyl)-4-[(4-methoxyphenyl)methylene]-5-oxo-1-2,3-dihydrofuryl}methyl 4-methoxybenzoate] | 
14 | 32.0 |  | COc1ccc(/C=C2\CC(CO)(COC(=O)c3c(C)cc(C)cc3C)OC2=O)cc1 (centres unmarked) [L1-F11, (E)-{2-(Hydroxymethyl)-4-[(4-methoxyphenyl)methylene]-5-oxo-2-2,3-dihydrofuryl}methyl 2,4,6-trimethylbenzoate] | 
15 | 24.6 |  | COc1ccc(/C=C2\CC(CO)(COC(=O)c3c(C(C)C)cc(C(C)C)cc3C(C)C)OC2=O)cc1 (centres unmarked) [L1-F12, (E)-{2-(Hydroxymethyl)-4-[(4-methoxyphenyl)methylene]-5-oxo-2-2,3-dihydrofuryl}methyl 2,4,6-tris(methylethyl)benzoate] | 
16 | 2.7 |  | COc1ccc(C(=O)OCC2(CO)C/C(=C\c3ccc([N+](=O)[O-])cc3)C(=O)O2)cc1 (centres unmarked) [L1-H6, (E)-{2-(Hydroxymethyl)-4-[(4-nitrophenyl)methylene]-5-oxo-2-2,3-dihydrofuryl}methyl 4-methoxybenzoate] | 
17 |  | 3.0 | CCCC(CCC)C(=O)OCC1(CO)C/C(=C\c2ccc(F)cc2)C(=O)O1 (centres unmarked) [L2-B7, (E)-{4-[(4-Fluorophenyl)methylene]-2-(hydroxymethyl)-5-oxo-2-2,3-dihydrofuryl}methyl 2-propylpentanoate] | transforming activity (anchorage independent colonies) (JB6 cells): minimal transforming properties; induction of apoptosis (LNCaP cells): induction of apoptosis; AP-1 activation (AP-1 dependent luciferase activity) (AP-1): very strong AP-1 transcription factor activation
18 |  | 3.8 | CCCC(CCC)C(=O)OCC1(CO)C/C(=C\c2ccc(F)c(Cl)c2)C(=O)O1 (centres unmarked) [L2-B10, (E)-{4-[(3-Chloro-4-fluorophenyl)methylene]-2-(hydroxymethyl)-5-oxo-2-2,3-dihydrofuryl}methyl 2-propylpentanoate] | 
19 |  | 3.0 | CCCC(CCC)C(=O)OCC1(CO)C/C(=C\c2ccc(F)c(Br)c2)C(=O)O1 (centres unmarked) [L2-B12, (E)-{4-[(3-Bromo-4-fluorophenyl)methylene]-2-(hydroxymethyl)-5-oxo-2-2,3-dihydrofuryl}methyl 2-propylpentanoate] | Ki (PKCα): ~2 nM; induction of cell motility (MCF-10A cells): very weak effect on cell motility
20 |  | 4.3 | CCCCC(CC)C(=O)OCC1(CO)C/C(=C\c2ccc(Cl)cc2)C(=O)O1 (centres unmarked) [L2-C8, (E)-{4-[(4-Chlorophenyl)methylene]-2-(hydroxymethyl)-5-oxo-2-2,3-dihydrofuryl}methyl 2-ethylhexanoate] | transforming activity (anchorage independent colonies) (JB6 cells): significant transforming activity; AP-1 activation (AP-1 dependent luciferase activity) (AP-1): able to induce AP-1 activation
21 |  | 2.9 | CCCCC(CC)C(=O)OCC1(CO)C/C(=C\c2ccc(F)c(Br)c2)C(=O)O1 (centres unmarked) [L2-C12, (E)-{4-[(3-Bromo-4-fluorophenyl)methylene]-2-(hydroxymethyl)-5-oxo-2-2,3-dihydrofuryl}methyl 2-ethylhexanoate] | translocation of PKC isozymes α, β, δ and ε [1]: translocated very quickly; induction of cell motility (MCF-10A cells): induced cell motility
22 |  | 5.8 | CCC(C(=O)OCC1(CO)C/C(=C\c2ccc(-c3ccc(C(F)(F)F)cc3)cc2)C(=O)O1)c1ccccc1 (centres unmarked) [L2-D6, (E)-[2-(Hydroxymethyl)-5-oxo-4-({4-[4-(trifluoromethyl)phenyl]phenyl}methylene)-2-2,3-dihydrofuryl]methyl 2-phenylbutanoate] | induction of cell motility (MCF-10A cells): mimics L2-C12 in terms of inducing cell motility
23 |  | 1.8 | CC(C)(C)C(=O)OCC1(CO)C/C(=C\c2ccc(F)c(Cl)c2)C(=O)O1 (centres unmarked) [L2-F10, (E)-{4-[(3-Chloro-4-fluorophenyl)methylene]-2-(hydroxymethyl)-5-oxo-2-2,3-dihydrofuryl}methyl 2,2-dimethylpropanoate] | 
